pIC50, pKi: −log10 of the molar value. Active and inactive are the calls of the source. The rule behind the calls is not given here.
Key:
[1] = Plasma clearance in Beagle dog at 2.5 mg/kg, iv; format: ADME, organism-based, Canis lupus familiaris; parameters: dose 2.5 mg/kg, route intravenous
[2] = AUC in Beagle dog at 2.5 mg/kg, po; format: ADME, organism-based, Canis lupus familiaris; parameters: dose 2.5 mg/kg, route oral; conditions: plasma
[3] = Cmax in cynomolgus monkey at 2.5 mg/kg, po; format: ADME, organism-based, Macaca fascicularis; parameters: dose 2.5 mg/kg, route oral; conditions: in vivo
Rattus norvegicus [4] = species: Rattus norvegicus; assay: Reduction in postprandial glucose excursion in Zucker rat measured as AUC glucose (0-240 min); format: functional, organism-based; parameters: time < 4 hr
How it was run: (§1)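 Female ZDF rats, 10 weeks old, fasted overnight, then dosed orally with vehicle or drug. Four hours after dosing (t = 0) they had free access for 4 h to a liquid mixed meal (Ensure). Plasma was sampled for drug level, active GLP-1, insulin, glucagon and glucose.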

[5] = biological target: Dipeptidyl peptidase 4 (Rattus norvegicus) (UniProt P14740); assay: Inhibition of Zucker rat plasma DPP4 after 4 hrs at 1 mg/kg; format: functional, organism-based; parameters: dose 1 mg/kg
Sequence of Dipeptidyl peptidase 4 (Rattus norvegicus) (P14740 whole entry, looked up): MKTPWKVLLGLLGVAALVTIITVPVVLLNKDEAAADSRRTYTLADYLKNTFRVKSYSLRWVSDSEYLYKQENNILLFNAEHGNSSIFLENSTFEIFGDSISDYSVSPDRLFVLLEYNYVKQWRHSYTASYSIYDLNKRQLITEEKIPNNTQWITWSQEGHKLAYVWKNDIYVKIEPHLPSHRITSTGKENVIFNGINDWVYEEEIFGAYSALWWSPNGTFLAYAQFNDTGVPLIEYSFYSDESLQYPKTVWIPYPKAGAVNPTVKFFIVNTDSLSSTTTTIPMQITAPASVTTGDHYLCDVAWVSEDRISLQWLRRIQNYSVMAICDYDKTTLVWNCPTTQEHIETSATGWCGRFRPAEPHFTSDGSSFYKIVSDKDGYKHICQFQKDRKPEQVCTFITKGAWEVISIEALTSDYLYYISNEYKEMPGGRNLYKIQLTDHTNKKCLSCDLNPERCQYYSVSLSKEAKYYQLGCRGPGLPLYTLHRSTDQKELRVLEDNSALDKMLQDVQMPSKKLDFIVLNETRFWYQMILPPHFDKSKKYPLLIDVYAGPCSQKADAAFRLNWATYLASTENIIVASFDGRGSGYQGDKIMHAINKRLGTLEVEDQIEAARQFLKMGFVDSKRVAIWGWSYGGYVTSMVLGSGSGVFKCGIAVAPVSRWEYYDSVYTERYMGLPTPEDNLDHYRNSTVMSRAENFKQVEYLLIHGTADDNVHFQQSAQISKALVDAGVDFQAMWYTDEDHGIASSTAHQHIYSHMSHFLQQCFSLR
How it was run: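 Female Zucker diabetic fatty rats, 10 weeks old, fasted overnight, then given a single oral dose of 1 mg/kg or vehicle. Plasma DPP-IV activity inhibition and plasma drug level were measured 4 h post-dose, at the point when the rats were given free access to a liquid mixed meal (Ensure).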

[6] = Half life in cynomolgus monkey at 2.5 mg/kg, po; format: ADME, organism-based, Macaca fascicularis; parameters: dose 2.5 mg/kg, route oral; conditions: in vivo
[7] = AUC in Beagle dog at 2.5 mg/kg, iv; format: ADME, organism-based, Canis lupus familiaris; parameters: dose 2.5 mg/kg, route intravenous; conditions: plasma
How it was run: (§2)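 Single intravenous dose. Plasma drug exposure is reported as area under the curve in µg-hr/mL. It is listed in the same table as T1/2, Vss, Vβ and plasma clearance (CLp).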

Dipeptidyl peptidase 9 = Dipeptidyl peptidase 9 (Homo sapiens, UniProt Q86TI2)
Sequence of Dipeptidyl peptidase 9 (Q86TI2 whole entry): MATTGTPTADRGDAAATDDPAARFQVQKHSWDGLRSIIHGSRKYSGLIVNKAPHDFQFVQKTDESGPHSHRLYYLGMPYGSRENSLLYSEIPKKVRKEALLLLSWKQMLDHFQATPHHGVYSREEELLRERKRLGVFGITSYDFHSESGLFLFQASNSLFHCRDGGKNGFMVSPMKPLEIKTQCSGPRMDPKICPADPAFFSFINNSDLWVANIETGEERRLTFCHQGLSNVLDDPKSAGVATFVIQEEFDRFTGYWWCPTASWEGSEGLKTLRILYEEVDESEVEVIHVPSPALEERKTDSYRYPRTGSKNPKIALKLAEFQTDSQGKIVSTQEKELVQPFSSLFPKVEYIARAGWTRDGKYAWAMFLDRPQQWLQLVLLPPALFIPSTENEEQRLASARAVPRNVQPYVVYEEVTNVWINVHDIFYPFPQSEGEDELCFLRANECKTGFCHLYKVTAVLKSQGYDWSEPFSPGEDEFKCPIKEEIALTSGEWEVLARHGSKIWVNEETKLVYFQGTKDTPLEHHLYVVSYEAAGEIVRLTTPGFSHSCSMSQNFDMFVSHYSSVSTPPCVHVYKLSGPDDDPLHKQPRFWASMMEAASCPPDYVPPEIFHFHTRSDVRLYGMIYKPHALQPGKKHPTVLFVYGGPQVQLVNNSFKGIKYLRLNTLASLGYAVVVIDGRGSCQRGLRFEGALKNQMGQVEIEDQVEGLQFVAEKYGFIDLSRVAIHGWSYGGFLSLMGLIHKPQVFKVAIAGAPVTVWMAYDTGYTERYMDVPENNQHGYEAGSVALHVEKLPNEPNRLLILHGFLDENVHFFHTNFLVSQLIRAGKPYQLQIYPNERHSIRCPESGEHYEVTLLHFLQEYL

[8] = Plasma clearance in cynomolgus monkey at 2.5 mg/kg, iv; format: ADME, organism-based, Macaca fascicularis; parameters: dose 2.5 mg/kg, route intravenous
Cytochrome P450 2C9 = Cytochrome P450 2C9 (Homo sapiens, UniProt P11712); assay: Inhibition of CYP2C9; format: ADME
Sequence of Cytochrome P450 2C9 (P11712 whole entry): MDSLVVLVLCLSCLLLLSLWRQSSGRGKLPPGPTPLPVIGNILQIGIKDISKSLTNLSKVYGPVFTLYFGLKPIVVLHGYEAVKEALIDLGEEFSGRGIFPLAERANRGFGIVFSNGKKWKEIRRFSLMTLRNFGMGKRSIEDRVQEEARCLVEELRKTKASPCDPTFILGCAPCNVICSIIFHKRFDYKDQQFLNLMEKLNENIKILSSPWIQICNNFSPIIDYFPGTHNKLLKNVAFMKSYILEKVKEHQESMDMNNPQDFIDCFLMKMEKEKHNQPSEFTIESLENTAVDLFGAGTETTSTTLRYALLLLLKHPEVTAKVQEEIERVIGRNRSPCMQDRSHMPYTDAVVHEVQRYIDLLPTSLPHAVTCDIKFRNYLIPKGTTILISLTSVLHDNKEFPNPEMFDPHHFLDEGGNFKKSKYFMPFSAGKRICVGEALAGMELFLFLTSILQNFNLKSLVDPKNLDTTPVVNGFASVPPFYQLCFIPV

[9] = Drug level in Zucker rat plasma after 4 hrs at 1 mg/kg; format: ADME, organism-based; parameters: dose 1 mg/kg; conditions: read-out: Drug uptake; how it was run: as §1
Mus musculus = assay: Clastogenicity in mouse upto 2000 mg/kg; format: functional, organism-based; parameters: dose 2000 mg/kg
How it was run: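 Murine in vivo clastogenicity test, dosed at up to 2000 mg/kg.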

[10] = Half life in Beagle dog at 2.5 mg/kg, iv; format: ADME, organism-based, Canis lupus familiaris; parameters: dose 2.5 mg/kg, route intravenous; conditions: in vivo
[11] = AUC in Sprague-Dawley rat at 5 mg/kg, iv; format: ADME, organism-based; parameters: dose 5 mg/kg, route intravenous; conditions: plasma; how it was run: as §2
Canis familiaris = assay: Electrocardiographic activity in dog upto 28 ug/ml, iv; format: functional, organism-based; conditions: Canis lupus familiaris
How it was run: (§3)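 Hemodynamic and electrocardiographic profile recorded in anesthetized rats or dogs given the drug intravenously, at plasma concentrations up to 28 µg/mL.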

[12] = Oral bioavailability in Beagle dog at 2.5 mg/kg, po; format: ADME, organism-based, Canis lupus familiaris; conditions: in vivo
[13] = Tmax in Sprague-Dawley rat at 5 mg/kg, po; format: ADME, organism-based; parameters: dose 5 mg/kg, route oral; conditions: in vivo
[14] = Plasma clearance in Sprague-Dawley rat at 5 mg/kg, iv; format: ADME, organism-based; parameters: dose 5 mg/kg, route intravenous
Rattus norvegicus [15] = assay: Hemodynamic activity in rat upto 28 ug/ml, iv; format: functional, organism-based; how it was run: as §3
[16] = Tmax in Beagle dog at 2.5 mg/kg, po; format: ADME, organism-based, Canis lupus familiaris; parameters: dose 2.5 mg/kg, route oral; conditions: in vivo
[17] = Half life in Beagle dog at 2.5 mg/kg, po; format: ADME, organism-based, Canis lupus familiaris; parameters: dose 2.5 mg/kg, route oral; conditions: in vivo
[18] = Volume of distribution in terminal phase in cynomolgus monkey at 2.5 mg/kg, iv; format: ADME, organism-based, Macaca fascicularis; parameters: dose 2.5 mg/kg, route intravenous; conditions: in vivo, read-out: Vbeta
[19] = Volume of distribution in terminal phase in Beagle dog at 2.5 mg/kg, iv; format: ADME, organism-based, Canis lupus familiaris; parameters: dose 2.5 mg/kg, route intravenous; conditions: in vivo, read-out: Vbeta
Rattus norvegicus [20] = species: Rattus norvegicus; assay: Reduction in glucagon level in Zucker rat after 30 mins relative to control; format: functional; parameters: scale not given: the % may be the effect or the level left; how it was run: as §1
[21] = Half life in Sprague-Dawley rat at 5 mg/kg, iv; format: ADME, organism-based; parameters: dose 5 mg/kg, route intravenous; conditions: in vivo
[22] = Half life in Sprague-Dawley rat at 5 mg/kg, po; format: ADME, organism-based; parameters: dose 5 mg/kg, route oral; conditions: in vivo
[23] = AUC in cynomolgus monkey at 2.5 mg/kg, iv; format: ADME, organism-based, Macaca fascicularis; parameters: dose 2.5 mg/kg, route intravenous; conditions: plasma; how it was run: as §2
[24] = Cmax in Sprague-Dawley rat at 5 mg/kg, po; format: ADME, organism-based; parameters: dose 5 mg/kg, route oral; conditions: in vivo

C#C[C@H]1CC[C@@H](C#N)N1C(=O)CNC1(C)CCN(c2cc(C(=O)O)ccn2)CC1
clearance [1]: 15.2 mL/min/kg
AUC [2]: 970 ng·h/mL
Cmax [3]: 140 ng/mL
AUC (Rattus norvegicus [4]): 12500 mg/dL·min
inhibition [5]: 87%
half-life [6]: 2 h
AUC [7]: 2800 ng·h/mL
pKi (Dipeptidyl peptidase 9): < 4.52
clearance [8]: 8.5 mL/min/kg
pIC50 (Cytochrome P450 2C9): < 4.52
concentration at 4 h [9]: 18 ng/mL
Activity (Mus musculus): inactive
half-life [10]: 6.4 h
AUC [11]: 7600 ng·h/mL
Activity (Canis familiaris): Active
bioavailability [12]: 35.2%
Tmax [13]: 4.7 h
clearance [14]: 11.3 mL/min/kg
Activity (Rattus norvegicus [15]): Active
Tmax [16]: 0.8 h
half-life [17]: 5.3 h
Vd [18]: 1.3 L/kg
Vd [19]: 8.5 L/kg
Activity (Rattus norvegicus [20]): 50%
half-life [21]: 6.8 h
half-life [22]: 4.7 h
AUC [23]: 5200 ng·h/mL
Cmax [24]: 370 ng/mL
